Calls of active or inactive are those of the source. No cut-off for these calls is given here.
Experiments:
HeLa [1] = assay: Cytotoxicity against human HeLa cells assessed as dehydrogenase activity after 24 hrs by […]; type: functional; settings: read-out: LC50 (the source's name)
Method in brief: (§1)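 Cells grown in MEM with 10% FBS at 37 °C, 5% CO2 (MCF7 also given 0.01 mg/mL insulin). Unlabeled peptides were applied over a concentration range for 24 h in OPTI-MEM with 2% FBS. Cell death was scored by Sytox Red staining for loss of plasma membrane integrity and by CCK-8 dehydrogenase activity, and LC50 was determined.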

[2] = Toxicity in human RBC assessed as hemolytic activity after 2 hrs; type: cell-based, Erythrocyte; settings: red blood cells
Method in brief: (§2)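 In the red blood cell lysis assay, percent lysis was normalised to melittin ([…]) as 100% lysis and PBS as 0%. HC50 is the concentration giving 50% hemolysis. The minimal hemolytic concentration is the peptide level giving 10% hemolysis.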

[3] = Toxicity in human RBC assessed as minimum drug level required for 10% hemolysis after 2 hrs; type: cell-based; settings: erythrocyte; method in brief: as §2
[4] = Toxicity in mouse liver mitochondria assessed as minimum drug level required for mitochondrial disruption; settings: in vitro
FaDu = assay: Cytotoxicity against human FADU cells assessed as dehydrogenase activity after 24 hrs by […]; type: functional; settings: read-out: LC50 (the source's name); method in brief: as §1
MCF7 = assay: Cytotoxicity against human MCF7 cells assessed as dehydrogenase activity after 24 hrs by […]; type: functional; settings: MCF7, 24 h, read-out: LC50 (the source's name); method in brief: as §1
[5] = Cytotoxicity against human MRC5 cells assessed as dehydrogenase activity after 24 hrs by […]; type: cell-based; settings: read-out: LC50; method in brief: as §1
DU-145 = assay: Cytotoxicity against human DU145 cells assessed as dehydrogenase activity after 24 hrs by […]; type: functional; settings: DU-145, 24 h, read-out: LC50 (the source's name); method in brief: as §1
[6] = Cytotoxicity against human KS1767 cells assessed as dehydrogenase activity after 48 hrs by […]; type: functional; settings: KS1767, 48 h, read-out: LC50 (the source's name)
Method in brief: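 KS1767 cells were kept in DMEM with 10% FBS. Integrin-homing (CNGRC) peptide conjugates were incubated over a concentration range for 48 h in OPTI-MEM with 2% FBS. Death was read by Sytox Red viability staining and CCK-8 dehydrogenase activity, and LC50 was determined.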

MDA-MB-231 [7] = assay: Cytotoxicity against human MDA-MB-231 cells assessed as dehydrogenase activity after 48 hrs by […]; type: functional; settings: MDA-MB-231, 48 h, read-out: LC50 (the source's name)
MDA-MB-231 [8] = assay: Specificity index, ratio of LC50 for human MDA-MB-231 cells to LC50 for human KS1767 cells; type: functional
[9] = Octanol-water partition coefficient, log P at pH 7.4; type: physicochemical
Method in brief: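 Thiazole orange-labelled peptides were partitioned between 1-octanol and 10 mM Tris, pH 7.4. LogP is the mean with sd of three trials.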

HeLa [10] = assay: Cytotoxicity against human HeLa cells assessed as swelling and disruption of mitochondria at LC50 of 2.5 uM after 30 mins by fluorescence imaging using DAPI nuclear staining; type: functional, cell-based
HeLa [11] = assay: Cytotoxicity against human HeLa cells assessed as swelling and disruption of mitochondria at LC50 of 2.5 uM after 30 mins by transmission electron microscopy; type: functional, cell-based
HeLa [12] = assay: Cytotoxicity against human HeLa cells assessed as swelling and disruption of mitochondria at LC50 of 2.5 uM after 30 mins by calcein-AM release and quenching assay; type: functional, cell-based
HeLa [13] = assay: Cytotoxicity against human HeLa cells assessed as loss of plasma membrane integrity at LC50 of 2.5 uM by sytox red staining-based flow cytometry; type: functional, cell-based
HeLa [14] = assay: Induction of apoptosis in human HeLa cells assessed as increase in DNA fragmentation at 2.5 uM by TUNEL assay; type: functional, cell-based; settings: TDE = time-dependent effect
Method in brief: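 HeLa cells were treated with 2.5 µM peptide and sampled over time. DNA fragmentation in fixed, washed cells was detected by TUNEL using the APO-BrdU kit per the manufacturer.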

HeLa [15] = assay: Induction of apoptosis in human HeLa cells assessed as caspase 3 activation at 2.5 uM; type: functional, cell-based
Method in brief: (§3)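 After peptide treatment, HeLa cells were trypsinized, pelleted and washed. They were then stained either with FITC anti-activated caspase 3 or with anti-activated caspase 9 plus an anti-goat AlexaFluor 555 secondary. Cells were washed again and read by flow cytometry. Staurosporine-treated cells served as the positive control.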

HeLa [16] = assay: Induction of apoptosis in human HeLa cells assessed as caspase 9 activation at 2.5 uM; type: functional, cell-based; method in brief: as §3
HeLa [17] = assay: Cytotoxicity against human HeLa cells assessed as loss of mitochondrial membrane integrity at LC50 of 2.5 uM by flow cytometry

| SMILES | CC50 (HeLa [1]) | HC50 at 2 h [2] | Activity [3] | Activity [4] | CC50 (FaDu) | CC50 (MCF7) | CC50 at 24 h [5] | CC50 (DU-145) | logD [9] | other results |
| --- | --- | --- | --- | --- | --- | --- | --- | --- | --- | --- |
| CC(NC(=O)C(CC1CCCCC1)NC(=O)C(N)CCCCN)C(=O)NC(CCCCN)C(=O)NC(CC1CCCCC1)C(=O)NC(C)C(=O)NC(CCCCN)C(=O)NC(CCCCN)C(=O)NC(CC1CCCCC1)C(=O)NC(C)C(=O)NC(CCCCN)C(=O)NC(CC1CCCCC1)C(=O)NC(C)C(=O)NC(CCCCN)C(=O)O (racemic) | 6.5 µM | > 100 µM | > 100 µM | 6.3 µM |  |  |  |  |  |  |
| CCCCCCC(NC(=O)C(N)CCCCN)C(=O)NC(C)C(=O)NC(CCCCN)C(=O)NC(CCCCCC)C(=O)NC(C)C(=O)NC(CCCCN)C(=O)NC(CCCCN)C(=O)NC(CCCCCC)C(=O)NC(C)C(=O)NC(CCCCN)C(=O)NC(CCCCCC)C(=O)NC(C)C(=O)NC(CCCCN)C(=O)O (racemic) | 3.7 µM | > 100 µM | > 100 µM | 3.1 µM |  |  |  |  |  |  |
| CCCCCC[C@@H](NC(=O)[C@H](N)CCCCN)C(=O)N[C@H](C)C(=O)N[C@H](CCCCN)C(=O)N[C@H](CCCCCC)C(=O)N[C@H](C)C(=O)N[C@H](CCCCN)C(=O)N[C@H](CCCCN)C(=O)N[C@H](CCCCCC)C(=O)N[C@H](C)C(=O)N[C@H](CCCCN)C(=O)N[C@H](CCCCCC)C(=O)N[C@H](C)C(=O)N[C@H](CCCCN)C(=O)O | 2.5 µM | 31 µM | 8 µM | 2.5 µM | 2.8 µM | 2.2 µM | 2.8 µM | 2 µM |  |  |
| CC(C)CC(NC(=O)C(N)CCCCN)C(=O)NC(C)C(=O)NC(CCCCN)C(=O)NC(CC(C)C)C(=O)NC(C)C(=O)NC(CCCCN)C(=O)NC(CCCCN)C(=O)NC(CC(C)C)C(=O)NC(C)C(=O)NC(CCCCN)C(=O)NC(CC(C)C)C(=O)NC(C)C(=O)NC(CCCCN)C(=O)O (racemic) | 160 µM | > 100 µM | > 100 µM | 200 µM |  |  |  |  |  |  |
| CC(C)C[C@@H](NC(=O)[C@@H](CCCCN)NC(=O)[C@H](CS)NC(=O)[C@H](CCCNC(=N)N)NC(=O)CNC(=O)[C@H](CC(N)=O)NC(=O)[C@@H](N)CS)C(=O)N[C@H](C)C(=O)N[C@H](CCCCN)C(=O)N[C@H](CC(C)C)C(=O)N[C@H](C)C(=O)N[C@H](CCCCN)C(=O)N[C@H](CCCCN)C(=O)N[C@H](CC(C)C)C(=O)N[C@H](C)C(=O)N[C@H](CCCCN)C(=O)N[C@H](CC(C)C)C(=O)N[C@H](C)C(=O)N[C@H](CCCCN)C(=O)O |  |  |  |  |  |  |  |  |  | CC50 [6]: 63 µM; CC50 (MDA-MB-231 [7]): 144 µM; Ratio (MDA-MB-231 [8]): 2.3 |
| C[C@@H](NC(=O)[C@@H](CC1CCCCC1)NC(=O)[C@@H](CCCCN)NC(=O)[C@H](CS)NC(=O)[C@H](CCCNC(=N)N)NC(=O)CNC(=O)[C@H](CC(N)=O)NC(=O)[C@@H](N)CS)C(=O)N[C@H](CCCCN)C(=O)N[C@H](CC1CCCCC1)C(=O)N[C@H](C)C(=O)N[C@H](CCCCN)C(=O)N[C@H](CCCCN)C(=O)N[C@H](CC1CCCCC1)C(=O)N[C@H](C)C(=O)N[C@H](CCCCN)C(=O)N[C@H](CC1CCCCC1)C(=O)N[C@H](C)C(=O)N[C@H](CCCCN)C(=O)O |  |  |  |  |  |  |  |  |  | CC50 [6]: 7 µM; CC50 (MDA-MB-231 [7]): 17 µM; Ratio (MDA-MB-231 [8]): 2.7 |
| C[C@@H](NC(=O)[C@@H](CC1CCCCC1)NC(=O)[C@H](N)CCCCN)C(=O)N[C@H](CCCCN)C(=O)N[C@H](CC1CCCCC1)C(=O)N[C@H](C)C(=O)N[C@H](CCCCN)C(=O)N[C@H](CCCCN)C(=O)N[C@H](CC1CCCCC1)C(=O)N[C@H](C)C(=O)N[C@H](CCCCN)C(=O)N[C@H](CC1CCCCC1)C(=O)N[C@H](C)C(=O)N[C@H](CCCCN)C(=O)O | 2.3 µM | > 42 µM | 9 µM | 1.3 µM | 3.3 µM | 2 µM | 5.8 µM | 2 µM | -1.73 | Activity (HeLa [10]): Active; Activity (HeLa [11]): Active; Activity (HeLa [12]): Active; Activity (HeLa [13]): Active; Activity (HeLa [14]): tde; Activity (HeLa [15]): Active; Activity (HeLa [16]): Active; Activity (HeLa [17]): Active |
| C[C@@H](NC(=O)[C@@H](Cc1ccccc1)NC(=O)[C@H](N)CCCCN)C(=O)N[C@H](CCCCN)C(=O)N[C@H](Cc1ccccc1)C(=O)N[C@H](C)C(=O)N[C@H](CCCCN)C(=O)N[C@H](CCCCN)C(=O)N[C@H](Cc1ccccc1)C(=O)N[C@H](C)C(=O)N[C@H](CCCCN)C(=O)N[C@H](Cc1ccccc1)C(=O)N[C@H](C)C(=O)N[C@H](CCCCN)C(=O)O |  |  |  |  |  |  |  |  | -2.52 |  |
| CC(C)C[C@@H](NC(=O)[C@H](N)CCCCN)C(=O)N[C@H](C)C(=O)N[C@H](CCCCN)C(=O)N[C@H](CC(C)C)C(=O)N[C@H](C)C(=O)N[C@H](CCCCN)C(=O)N[C@H](CCCCN)C(=O)N[C@H](CC(C)C)C(=O)N[C@H](C)C(=O)N[C@H](CCCCN)C(=O)N[C@H](CC(C)C)C(=O)N[C@H](C)C(=O)N[C@H](CCCCN)C(=O)O | 350 µM | > 100 µM | > 100 µM | 200 µM | > 200 µM | > 300 µM | > 200 µM | > 300 µM | -2.3 |  |

From ChEMBL document CHEMBL1138505, “Engineered apoptosis-inducing peptides with enhanced mitochondrial localization and potency” (J Med Chem, 2009)
